Experimental findings from PubChem BioAssay AID624380 (The Scripps Research Institute Molecular Screening Center, 2012) are described below.

In all, about 2,300 compounds went through this assay and about 120 (5.2%) were called active.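 How the source made its calls: active means mean activation above the mean of DMSO-only wells plus 3 SD (cut at about 0.5% in these data); inactive means the rest.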 The list is a sample of the results.

Mu-type opioid receptor (Homo sapiens), sequence (P35372 whole entry, looked up, the tested form may be a part): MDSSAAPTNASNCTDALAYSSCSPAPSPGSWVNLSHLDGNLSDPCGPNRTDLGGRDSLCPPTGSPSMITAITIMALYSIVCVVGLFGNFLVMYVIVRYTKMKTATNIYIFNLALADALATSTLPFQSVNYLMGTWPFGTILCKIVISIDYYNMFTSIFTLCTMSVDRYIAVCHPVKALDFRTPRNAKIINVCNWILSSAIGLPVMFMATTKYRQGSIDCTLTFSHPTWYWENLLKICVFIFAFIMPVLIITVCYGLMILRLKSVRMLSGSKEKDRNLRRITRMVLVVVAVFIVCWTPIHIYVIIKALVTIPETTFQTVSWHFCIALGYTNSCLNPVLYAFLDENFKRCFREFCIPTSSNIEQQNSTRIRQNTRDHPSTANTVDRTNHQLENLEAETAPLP

This assay deals with Mu-type opioid receptor (Homo sapiens) (UniProt P35372). Put plainly: mu opioid receptor activation, arrestin complementation – cell-based, luminescence, single concentration, counter-screen for mouse HTR2A agonist project, confirmation (AID 624380). The following applies: U2OS OPRM1 beta-arrestin PathHunter, at 9.3 µM, active compounds read high, DMSO 0%, DAMGO 9.3 µM 100%. The method, boiled down:
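system = U2OS cells, OPRM1–beta-arrestin fragment complementation | also added = DAMGO reference agonist, 9.3 µM | schedule = 3 h compound treatment, 37 °C, 1 h room-temperature reagent step | measured by = chemiluminescence from reconstituted beta-galactosidase after detection reagent addition | read-out = percent activation scaled between DMSO-only and DAMGO-treated well medians | repeats = three replicate wells per compound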
A general note: A counterscreen serves to expose hits that act by an unwanted route or on another target.
As to `CN(C)[C@@H]1C(=O)C(C(N)=O)=C(O)[C@@]2(O)C(=O)C3=C(O)c4c(O)ccc(Cl)c4[C@@H](O)[C@H]3C[C@@H]12`, the activation was -0.63% (inactive).

On to `COC(=O)CC(=O)N1CCN(c2ccc(Cl)c(Cl)c2)CC1`, for which the activation was -0.63% (inactive).

Consider `FC(F)(F)COc1nc(N2CCCCC2)nc(N2CCNCC2)n1`, for which the activation is -0.49% (inactive).

Regarding `COc1ccc2c(Cl)c(-c3nnco3)sc2c1`, the activation was -0.41% (inactive).

For the compound `N#Cc1c(NC(=O)CCCl)sc2c1CCCCC2`, the activation is -0.23% (inactive).

For `O=C(OCC(=O)N1CCOCC1)c1ccc2ccccc2c1`, the activation was -0.5% (inactive).

As for `Nc1cc(C(=O)N2CCN(c3ccccc3Cl)CC2)ccc1N1CC2CC(C1)c1cccc(=O)n1C2` (stereo not given), the activation was -0.61% (inactive).

`N#CCSc1nn(-c2ccc(F)cc2)c(=S)s1`: the activation is -0.5% (inactive).

`Cc1oc2cc(Br)c(O)c(Br)c2c1C(=O)c1ccccc1`: the activation is -0.51% (inactive).

Regarding `CO/N=C/CC(=O)c1ccc(OC)cc1`, the activation was -0.34% (inactive).

`O=C1CC(c2cccc(Cl)c2)CC(O)=C1C=Nc1ccccc1` (stereo not given): the activation is -0.61% (inactive).

Consider `COc1ccc(C2c3[nH]c4ccccc4c3C[C@H]3C(=O)N(CC(C)C)CC(=O)N23)c(OC)c1` (stereo not given in full), for which the activation is -0.31% (inactive).

As for `Cc1cc([N+](=O)[O-])ccc1NC1CCCC1`, the activation was 0.02% (inactive).

On to `Cc1ccc2c(c1)NCC(C(=O)NC1CCC(C)CC1)O2` (stereo not given), for which the activation was -0.52% (inactive).

In the case of `COC(=O)[C@@]1(Cc2ccc(F)cc2)[C@H]2c3cc(C(=O)N(C)C)n(CCc4c[nH]c5ccc(OC)cc45)c3C[C@H]2CN1C(=O)c1ccccc1`, the activation is -0.5% (inactive).

With `C/C(=N\NC(=O)COc1c(C)cccc1C)c1cccs1`, the activation was -0.05% (inactive).

Take `O=C(c1ccncc1)N1CCN(c2ccc3ccccc3n2)CC1`: the activation is 0.53% (active).

`O=C(COC(=O)c1cc(S(=O)(=O)N2CCOCC2)ccc1F)NC1CC1`: the activation was -0.39% (inactive).

Regarding `COC(=O)Cn1nc(-c2ccccc2)c2cc(Cl)ccc21`, the activation was -0.43% (inactive).

On to `CCOC(=O)[C@]12CCCC=C1N(Cc1ccc3c(c1)OCO3)C(=O)[C@H](CC(=O)NCc1cccs1)C2`, for which the activation was -0.19% (inactive).

As to `Cc1ccc2nc(-c3ccncc3)cc(C(=O)Nc3ccncc3)c2c1`, the activation is 3.9% (active).

On to `O=C(NCc1ccco1)c1cccn2c(=O)c3c4c(sc3nc12)CCCC4`, for which the activation was -0.39% (inactive).

For the compound `CSc1nsc(SCC(=O)Nc2cc(C(=O)O)ccc2C)n1`, the activation was -0.51% (inactive).

`CCCCNc1c(-c2cccc(Sc3ccc(OC)cc3)c2)nc2ccccn12`: the activation was -0.06% (inactive).

Regarding `CCCC(=O)N=c1sc2cccc(F)c2n1C`, the activation is -0.39% (inactive).

In the case of `C=C1C(=O)OC2C1CCC(C)=CCCC1(C)OC21` (stereo not given), the activation was -0.63% (inactive).

Regarding `COc1ccc2[nH]cc(CCN3C(=O)c4ccc(C(=O)O)cc4C3=O)c2c1`, the activation was -0.57% (inactive).

As to `C=CCn1c(=NC(=O)c2cccs2)sc2cc(NC(C)=O)ccc21`, the activation is 0.46% (inactive).

As for `COC(=O)[C@]12CCCCC=C1N(CCC1=CCCCC1)C(=O)[C@H](CC(=O)NCC1CCCCC1)C2`, the activation is -0.46% (inactive).

On to `CC(=O)c1ccc(OCC(=O)N(C)C2CCS(=O)(=O)C2)cc1` (stereo not given), for which the activation was -0.71% (inactive).

Regarding `O=C(Cc1ccsc1)N1CCN(S(=O)(=O)c2cc(C(F)(F)F)cc(C(F)(F)F)c2)CC1`, the activation was -0.45% (inactive).

For the compound `O=C(CNCc1cccs1)Nc1cc(S(=O)(=O)N2CCCC2)ccc1Cl`, the activation is -0.34% (inactive).

`COC(=O)c1ccc(CSc2nnc(NC(C)C)s2)cc1`: the activation is -0.75% (inactive).

For `COc1ccccc1Nc1nnc(SC(C)C(=O)NC2CC2)s1` (stereo not given), the activation is -0.47% (inactive).

With `CCn1c(SCC(=O)N2CCCC2=O)nc2ccccc21`, the activation was -0.43% (inactive).

For `Cc1ccccc1CSCC(=O)NC(=O)NC(C)(C)C`, the activation is -0.45% (inactive).

Take `O=C(Nc1cccc2cccnc12)c1ccc2sc([C@H]3C[C@H](O)[C@@H](CO)O3)nc2c1`: the activation was 0.15% (inactive).

As for `CC1(Cc2cccc(C#N)c2)C(=O)Nc2ccc(-c3cccc(C(F)(F)F)c3)cc21` (stereo not given), the activation was -0.07% (inactive).

In the case of `CCCCC(CC)CNC(=O)CCCCn1c(=O)[nH]c2ccsc2c1=O` (stereo not given), the activation is -0.47% (inactive).

On to `Cn1c2c(c(=O)n(C)c1=O)C(c1ccc(O)cc1)Nc1ccccc1O2` (stereo not given), for which the activation was -0.51% (inactive).

For `CC(Nc1ccccc1)c1cccnc1` (stereo not given), the activation was -0.58% (inactive).

Consider `O=C1CCc2cc(S(=O)(=O)N3CCC(C(=O)NCc4ccccc4Cl)CC3)ccc2N1`, for which the activation is -0.62% (inactive).

Turning to `COc1cccc(NC(=O)CSc2nnc(-c3cccnc3)o2)c1`, the activation was -0.3% (inactive).

Take `CCOc1ccc(/C(O)=C2\C(=O)C(=O)N(c3ccc(OC)cc3)C2c2ccccc2[N+](=O)[O-])cc1` (stereo not given): the activation was -0.58% (inactive).

On to `COc1ccc(NS(=O)(=O)c2cc(C(=O)Nc3ccccc3C(=O)O)ccc2C)cc1`, for which the activation was -0.47% (inactive).

As to `C/C(=N\NC(=S)NC1CCCCC1)c1ccc(C)o1`, the activation is -0.73% (inactive).

On to `Cc1ccc(S(=O)(=O)N2CCN(c3ncnc4ccccc34)CC2)cc1`, for which the activation is 0.43% (inactive).

Take `N/C(=N\S(=O)(=O)c1cc(C(F)(F)F)cc(C(F)(F)F)c1)c1cccs1`: the activation was 0.39% (inactive).

Take `O=C(NCCCN1CCN(c2ccccc2F)CC1)C1CCC(=O)N1C1CCCCC1` (stereo not given): the activation is -0.51% (inactive).

Consider `Cc1cc(C(=O)OCC(=O)N2c3ccccc3NC(=O)C2(C)C)c(C)n1-c1ccccc1`, for which the activation was -0.15% (inactive).

In the case of `O=C(O)C1C2C=CC(O2)C1C(=O)NCCc1cccc(Cl)c1` (stereo not given), the activation is -0.74% (inactive).

As for `C[C@@H]1ON(C)[C@H]2C[C@H]3c4cc(N5CCN(C)CC5)ccc4CCN3C(=O)[C@@H]12`, the activation is -0.06% (inactive).

On to `COCCN(Cc1cc2cc3c(cc2nc1Cl)OCO3)C(=O)c1cccc(C)c1`, for which the activation was -0.33% (inactive).

Consider `O=C(Nc1cc(=O)[nH]c2ncnn12)c1ccccc1Cl`, for which the activation is -0.64% (inactive).

On to `CC(C)Oc1ccccc1C(=O)NC(CO)C(=O)O` (stereo not given), for which the activation is -0.52% (inactive).

For `OCC1(Cc2ccccc2)CCN(Cc2cc3ccccc3o2)CC1`, the activation is 0.94% (active).

Consider `COc1ccc(/C=N/Nc2ccccc2C(=O)O)cc1`, for which the activation is 0.45% (inactive).

For `CSc1ncnc2c1ncn2CCCNCc1cccs1`, the activation is -0.51% (inactive).

`CC(=O)N1c2ccc(S(=O)(=O)N3CCC(C(=O)NC4CCCCC4C)CC3)cc2CC1C` (stereo not given): the activation was -0.74% (inactive).

Turning to `COc1ccc(-c2nc3cc([N+](=O)[O-])ccc3o2)cc1OC`, the activation is 0.11% (inactive).

For the compound `COC(=O)c1cc(N2CCNCC2)nc2ccccc12`, the activation was -0.87% (inactive).

`COc1ccc(/C(=N\O)c2nccc3cc(OC)c(OC)cc23)cc1OC`: the activation is -0.42% (inactive).

As for `COc1ccc(C(C)=O)cc1COC(=O)Cn1cnc2ccccc2c1=O`, the activation is 0.31% (inactive).

Take `Cc1cccc(CN2CCN(C3CN(Cc4ccccc4)S(=O)(=O)C3)CC2)c1` (stereo not given): the activation is -0.55% (inactive).

Take `CCOCCCNC(=O)Cc1cc(=O)[nH]c(=O)[nH]1`: the activation was -0.49% (inactive).

For the compound `Cc1cc(C)n(S(=O)(=O)c2cccc([N+](=O)[O-])c2)n1`, the activation is -0.31% (inactive).

`O=C(c1ccco1)N1CCN(CCOc2ccccc2)CC1`: the activation is -0.48% (inactive).

In the case of `O=C(Cc1ccccc1)n1nc(-c2ccccc2)nc1NCc1ccco1`, the activation was 0.54% (active).

`COc1ccc(N2CC(C(=O)NCCN3C(=O)S/C(=C\c4cccnc4)C3=O)CC2=O)c(OC)c1` (stereo not given): the activation is -0.55% (inactive).

On to `Cc1[nH]c2ccccc2c1CCN(Cc1cccs1)C(=S)NC(C)(C)C`, for which the activation was -0.25% (inactive).

As to `Cc1ccc(C(=O)N/C(=C/c2cccs2)C(=O)N2CCCCC2)cc1`, the activation was -0.51% (inactive).

Take `Cc1cccc(CN2CCN(C3CN(Cc4cn(Cc5cc(C)cc(C)c5)nn4)S(=O)(=O)C3)CC2)c1` (stereo not given): the activation was -0.64% (inactive).

With `Cc1ccc(NC(=O)CSc2nnc(COc3ccccc3C)o2)cc1`, the activation was -0.2% (inactive).

Turning to `CCCN(CCc1ccccc1)C1CCc2c(O)cccc2C1` (stereo not given), the activation was 0.3% (inactive).

As to `COc1ccccc1CN1CCN(Cc2cc(OC)c(OC)cc2OC)CC1`, the activation was -0.5% (inactive).

On to `O=C(O)c1ccc(S(=O)(=O)N2CCC(Cc3ccccc3)CC2)cc1`, for which the activation is -0.67% (inactive).

Take `O=S(=O)(c1ccc(OCC(O)CN2CCN(c3ccccc3Cl)CC2)cc1)N1CCOCC1` (stereo not given): the activation was -0.67% (inactive).

Take `CCOC(=O)c1cc(-c2ccccc2C)n(Cc2cc(C)no2)n1`: the activation was -0.46% (inactive).

For the compound `Cc1cccnc1C(NC(=O)C1CCN(Cc2ccc(Cl)c(Cl)c2)CC1)c1ccc(Cl)cc1` (stereo not given), the activation was -0.69% (inactive).

As to `O=C(Nc1ccc2c(c1)[C@@H]1C[C@@H](CC(=O)N3CCCCC3)O[C@@H](CO)[C@@H]1O2)NC1CCCCC1`, the activation was -0.54% (inactive).

`COc1ccc(CNC(=O)c2ccc(NS(=O)(=O)c3ccc4[nH]c(=O)[nH]c4c3)cc2)cc1OC`: the activation is -0.74% (inactive).

As for `Cc1ccc(NC(=O)CCOc2ccccc2)cc1S(=O)(=O)Nc1ccccc1Cl`, the activation is -0.34% (inactive).

Regarding `CNCC(O)c1ccc(O)c(O)c1` (stereo not given), the activation was -0.22% (inactive).

Turning to `CCCCn1c(N)c(N(CC(C)C)C(=O)CSc2ccc([N+](=O)[O-])cc2)c(=O)[nH]c1=O`, the activation is -0.28% (inactive).

Regarding `CCn1cc(C(=O)OCC(=O)Nc2cccc(C)c2)c(=O)c2ccc(C)nc21`, the activation is -0.4% (inactive).

In the case of `CS(=O)(=O)c1ccc2nc(NC(=O)C3CCCCC3)sc2c1`, the activation was -0.72% (inactive).

As for `Fc1ccc2[nH]c3c(N4CCSCC4)ncnc3c2c1`, the activation was 1.59% (active).

`Cc1ccc(CN2CCN(c3ncccn3)CC2)c(C)c1`: the activation is -0.26% (inactive).

As to `Nc1c(N(Cc2ccco2)C(=O)c2cccc(F)c2)c(=O)[nH]c(=O)n1Cc1ccccc1`, the activation was -0.45% (inactive).

With `Cc1c(C(=O)NCC2CC2)sc(=O)n1Cc1cccc(F)c1`, the activation was -0.53% (inactive).

On to `Oc1ccc(CN2CCN(c3ncccn3)CC2)cc1`, for which the activation is -0.36% (inactive).

`CCOC(=O)/C=c1\s/c(=C\c2ccccc2OC)c(=O)n1CC(=O)N1CCOCC1`: the activation was -0.62% (inactive).

With `CC(C)c1cc(C(=O)O)on1`, the activation was -0.13% (inactive).

For `COc1cccc(OC)c1OCCN1CCN(C(=O)c2ccco2)CC1`, the activation was -0.41% (inactive).

On to `NNc1cccc(C=Cc2ccccc2)cc1=O`, for which the activation was 0.48% (inactive).
